# Results gathered from unrelated publications.
# Compare with care: the assays were run in different laboratories.
# Target: Phosphatidylinositol 4,5-bisphosphate 3-kinase catalytic subunit gamma isoform (PIK3CG, Homo sapiens, UniProt P48736)
SMILES,read-out,method,tested at,remaining binding [%]
C[C@H](c1cccc(C#N)c1)n1cc(Cl)cc(C(N)=O)c1=N,cell-free assay,competition with immobilised ligand,1 µM,98
C[C@@H](c1ccc(-n2cnc3c(N)ncnc32)cc1)N1CCc2nn(C)c(Cc3ccccc3)c2C1=O,binding,competition with immobilised ligand,0.1 µM,85
CN(CCCC(F)(F)F)c1nccc(-c2cnn3ncccc23)n1,binding,,1 µM,100
CN1CCN(c2cnc3c(C4CCN(C(=O)c5ccc(OC(F)(F)F)cc5N)CC4)ncnc3c2)CC1,cell-free assay,competition with immobilised ligand,1 µM,95
N[C@@H]1CCN(c2nccc(-c3cnn4ncccc34)n2)C1,binding,,1 µM,100
CCCOc1ccc([C@H]2[C@H](C(=O)O)[C@@H](c3ccc4c(c3)OCO4)CN2CC(=O)Nc2c(CC)cccc2CC)cc1,cell-free assay,competition with immobilised ligand,1 µM,68
Cc1cnc(Nc2ccc(C(=O)N3CCC(N4CCCC4)CC3)cc2)nc1-c1cc2ccccc2s1,binding,competition with immobilised ligand,1 µM,81
C[C@H]1CCN(c2nccc(-c3cnn4ncccc34)n2)C1,binding,,1 µM,82
COCCOc1nc(-c2ccc(Cl)nc2)nc2c1CN(C(=O)c1ncn3ccccc13)CC2,cell-free assay,competition with immobilised ligand,0.1 µM,100
O=C(Nc1c[nH]nc1C(=O)NC1CCNCC1)c1cc(F)cc(F)c1,binding,competition with immobilised ligand,1 µM,100
COC(=O)Nc1nc2ccc(C(=O)c3ccccc3)cc2[nH]1,cell-free assay,competition with immobilised ligand,10 µM,18
O=C(c1ccc(Nc2nccc(-c3cc4ccccc4s3)n2)cc1)N1CCC(N2CCCC2)CC1,binding,competition with immobilised ligand,1 µM,27
FC(F)(F)c1ccc2c(c1)nc(-c1cccnc1)n2C1CC1,cell-free assay,competition with immobilised ligand,1 µM,92
COc1cnc(Nc2cccc(S(N)(=O)=O)c2)nc1N1CCN(c2ccccc2)CC1,binding,competition with immobilised ligand,1 µM,94
O=C(NCCCN1CCOCC1)c1ccc(Nc2ncc(Cl)c(-c3ccc(Cl)s3)n2)cc1,binding,competition with immobilised ligand,1 µM,100
N#Cc1ccccc1CSc1nnc2c(n1)[nH]c1ccccc12,binding,competition with immobilised ligand,10 µM,100
NS(=O)(=O)c1cc(NC(=O)Cc2ccccc2)ccc1Oc1cccc(Cl)c1,cell-free assay,competition with immobilised ligand,1 µM,77
c1cnn2ncc(-c3ccnc(N4CCC45COC5)n3)c2c1,binding,,1 µM,74
COc1ncc2cc3ccccc3nc2c1C#N,cell-free assay,competition with immobilised ligand,5 µM,100
CN(C)c1nccc(-c2cnn3ncccc23)n1,binding,,1 µM,76
CNC(=O)[C@@H]1CC[C@@H](n2c(-c3ccc4cnccc4c3)nc3ccc(C(=O)NCc4cccc(C(N)=O)c4)cc32)C1,binding,competition with immobilised ligand,1 µM,100
Cn1cc(Cl)c2c(Oc3c(F)cc(Nc4cc(Cl)nc(N)n4)cc3F)ccnc21,cell-free assay,competition with immobilised ligand,0.1 µM,82
Cc1cnn2ncc(-c3ccnc(N(C)C)n3)c2c1,binding,,1 µM,47
